# CR mimetic SO – reduction of superoxide in aged yeast, primary screen, HTS; S. cerevisiae aged cells, superoxide DHE fluorescence; active compounds read low; superoxide response (% of plate mean), % at 10 µM; 330,000 tested, 0.18% active;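 active means superoxide response under a set limit, about three screen SD below normal, cut at about 65% in these data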;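 further: yeast aged for seven days with compound at 30 °C before DHE staining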
# TRPC4 potent – positive allosteric modulators of TRPC4, primary screen, cell-based, mouse TRPC4beta, HEK293 mu-opioid, Fluo-4 calcium; B-score at 10 µM; 310,000 tested, 0.42% active; Short transient receptor potential channel 4 (Mus musculus), Q9QUQ5; DAMGO EC20, Fluo-4 Ca2+ flux; active compounds read high;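 active means B-score of calcium response area above 5 SD of library B-scores, with initial fluorescence ratio within 5 SD of library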
# Target sequence (Q9QUQ5 whole entry, looked up): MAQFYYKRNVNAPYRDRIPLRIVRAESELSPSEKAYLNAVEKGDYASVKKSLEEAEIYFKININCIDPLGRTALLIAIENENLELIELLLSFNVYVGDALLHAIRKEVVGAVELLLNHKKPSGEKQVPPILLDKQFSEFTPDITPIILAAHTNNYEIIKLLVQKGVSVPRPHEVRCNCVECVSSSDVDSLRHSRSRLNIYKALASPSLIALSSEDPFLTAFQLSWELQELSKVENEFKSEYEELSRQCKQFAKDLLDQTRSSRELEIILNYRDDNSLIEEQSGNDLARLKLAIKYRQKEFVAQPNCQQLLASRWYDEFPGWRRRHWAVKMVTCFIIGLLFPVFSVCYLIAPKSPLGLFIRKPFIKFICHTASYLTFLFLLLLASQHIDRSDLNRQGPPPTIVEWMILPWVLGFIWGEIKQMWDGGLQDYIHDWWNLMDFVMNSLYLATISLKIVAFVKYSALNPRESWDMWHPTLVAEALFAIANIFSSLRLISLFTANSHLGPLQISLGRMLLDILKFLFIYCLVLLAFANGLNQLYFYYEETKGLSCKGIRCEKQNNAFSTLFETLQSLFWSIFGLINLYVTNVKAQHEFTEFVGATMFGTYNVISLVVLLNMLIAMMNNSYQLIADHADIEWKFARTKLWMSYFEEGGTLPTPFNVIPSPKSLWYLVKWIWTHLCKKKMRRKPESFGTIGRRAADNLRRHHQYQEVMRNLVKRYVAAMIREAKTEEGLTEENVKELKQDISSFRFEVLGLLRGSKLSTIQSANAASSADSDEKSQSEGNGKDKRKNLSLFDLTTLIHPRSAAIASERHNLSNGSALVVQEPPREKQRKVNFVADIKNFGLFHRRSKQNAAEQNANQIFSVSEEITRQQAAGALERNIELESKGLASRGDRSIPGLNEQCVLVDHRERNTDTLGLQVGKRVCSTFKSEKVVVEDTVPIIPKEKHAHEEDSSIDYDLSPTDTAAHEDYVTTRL
# TRPC6 act – mouse TRPC6 channel activators, primary screen, cell-based, HEK293, membrane potential dye. Short transient receptor potential channel 6 (Mus musculus), Q61143. HEK293-TRPC6 membrane potential dye fluorescence; active compounds read high. B-score at 10 µM. 310,000 tested, 0.13% active;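 active means B-score of the integrated fluorescence ratio above library mean plus 3 SD, and starting fluorescence ratio within library mean plus 5 SD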;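 further: higher score means more depolarization so channel activation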
# TRPC6 inhibitor – mouse TRPC6 channel inhibitors, primary screen, cell-based, HEK293, membrane potential dye | B-score at 10 µM | Short transient receptor potential channel 6 (Mus musculus), Q61143 | 310,000 tested, 1.1% active | ACh-evoked depolarization; active compounds read low;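 active means B-score under library mean minus 3 SD, initial fluorescence not abnormally high, positive integrated signal ratio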;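 further: B-score derived from integrated fluorescence ratio over the kinetic read; more negative B-score means stronger inhibition of depolarization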
# TRPC4 act – activators of mouse TRPC4 channel, primary screen, Fluo4 calcium, HEK293 TRPC4beta/mu-opioid cells. B-score at 10 µM. Fluo4 calcium fluorescence; active compounds read high. 310,000 tested, 0.49% active. AID 2237, 2010;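 active means B-score above 5 SD of library B-scores, and initial fluorescence ratio not above library mean plus 5 SD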;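 further: positive B-score marks a calcium rise read as TRPC4 activation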
#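 Material: HEK293 stable line with TRPC4beta plus mu-opioid receptor; technique: Fluo4 calcium-sensitive dye fluorescence, kinetic, 1 Hz baseline; timing: Fluo4 dye loading 45 min at room temperature, 110 s recording; controls: assay buffer as low control, maximal DAMGO as high control; read-out: integrated baseline-normalised fluorescence ratio, converted to per-well B score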
# TRPC4 inh – inhibitors of mouse TRPC4 channel, primary screen, Fluo4 calcium, HEK293 TRPC4beta/mu-opioid cells. DAMGO-evoked Fluo4 calcium flux; active compounds read low. Short transient receptor potential channel 4 (Mus musculus), Q9QUQ5. B-score at 10 µM. 300,000 tested, 0.39% active. AID 2247, 2010;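 active means B-score over 3 SD under the library average, no early fluorescence shift, positive overall ratio signal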
#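 test system = HEK293 cells with stable TRPC4beta plus mu-opioid receptor expression | detection = Fluo4 Ca2+ flux fluorescence | read-out = integrated fluorescence ratio relative to baseline, converted to per-well B score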
# TRPC4 spec 2 – second check of whether TRPC6 inhibitors also affect mouse TRPC4; HEK293 TRPC4/MOR, membrane potential dye fluorescence; channel activated by saturating DAMGO dose; shares compounds with TRPC6 inhibitor; AID 2776; 920 tested, 42% active; inhibition, % at 10 µM;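 active means compounds whose fluorescence signal differed from control wells by over 3 SD, either direction, in both duplicate plates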
# TRPC4 spec – mouse TRPC4 modulation by TRPC6 hits, confirmation, selectivity assay for TRPC6 inhibitor project, cell-based, HEK293 TRPC4/mu-opioid, membrane potential dye | shares compounds with TRPC6 inhibitor | membrane potential fluorescence | activity change, negative = inhibition, % at 10 µM | 920 tested, 61% active | AID 2777, 2010;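 active means rise or fall in signal beyond 3 SD of buffer-only wells in both replicate plates, either sign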;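 further: integrated kinetic ratio of fluorescence range over baseline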
# HEK293 MPD ctr 2-1 – nonspecific membrane potential effects, parental HEK293, confirmation, counter-screen for TRPC6 inhibitor project, cell-based, second counter screen | shares compounds with TRPC6 inhibitor | parental HEK293 membrane potential dye fluorescence; maximal acetylcholine challenge after compound addition | signal change vs control, % at 10 µM | 920 tested, 31% active | AID 2779, 2010;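 active means membrane potential signal moving either way by over 3 SD of the maximum-effect control, in both duplicate plates, meaning non-specific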
# HEK293 MPD ctr-1 – membrane potential modulation in parental HEK293, confirmation, counter-screen for TRPC6 inhibitor project, cell-based. shares compounds with TRPC6 inhibitor. parental HEK293 membrane potential dye fluorescence. membrane potential signal change, % at 10 µM. 920 tested, 60% active. AID 2780, 2010;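 active means membrane potential signal shifting up or down by more than 3 SD of buffer-only wells, on both duplicate plates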
# HEK293 MPD ctr-2 – parental HEK293 membrane potential modulation, confirmation, counter-screen for TRPC6 modulator project, cell-based. 2,400 tested, 51% active. membrane potential signal change, % at 10 µM. membrane potential dye fluorescence. shares compounds with TRPC6 inhibitor. AID 488924, 2010;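 active means membrane potential signal moves up or down beyond 5 SD from buffer-only wells, on both duplicate plates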
# HEK293 MPD ctr 2-2 – parental HEK293 nonspecific activity of TRPC6 modulators, second screen | inhibition, % at 10 µM | shares compounds with TRPC6 inhibitor | membrane potential dye fluorescence; after compound, maximal acetylcholine stimulation | 2,400 tested, 14% active;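 active means membrane potential signal drops by more than 5 SD from the mean control signal, in both duplicate plates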
# TRPC4 ctr mod – TRPC4 modulation by TRPC6 hit compounds, confirmation, selectivity assay for TRPC6 modulator project, cell-based, HEK293 TRPC4/mu-opioid, membrane potential dye, mouse; membrane potential fluorescence; shares compounds with TRPC6 inhibitor; percent change from control (negative = decrease, positive = increase), % at 10 µM; 2,400 tested, 69% active;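 active means membrane potential signal moved up or down beyond 5 SD of buffer control wells, in both duplicate plates, actives on both sides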
# TRPC4 ctr inh 2 – second check of whether TRPC6 modulators also affect mouse TRPC4; shares compounds with TRPC6 inhibitor; HEK293 TRPC4/mu-opioid, membrane potential dye fluorescence; stimulated with maximal-effect DAMGO; inhibition, % at 10 µM; 2,400 tested, 55% active;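 active means drop in membrane potential signal beyond 5 SD of the control wells in both duplicate plates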;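 further: TRPC4 counter screen for TRPC6 hits run under conditions tuned for TRPC6 not TRPC4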
# TRPC6 block conf – mouse TRPC6 channel inhibitors, confirmation, HEK293 cells, membrane potential dye, duplicate; shares compounds with TRPC6 inhibitor; ACh-evoked depolarization; inhibition, % at 10 µM; 3,300 tested, 43% active;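 active means fluorescence ratio falls more than 5 SD below the full-stimulation control mean, in both duplicate runs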;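 further: integrated fluorescence ratio of peak minus minimum over baseline after agonist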
# TRPC6 act conf – mouse TRPC6 channel activators, confirmation, HEK293 cells, membrane potential dye, duplicate; shares compounds with TRPC6 inhibitor; HEK293-TRPC6 membrane potential dye fluorescence, FDSS; activation, % at 10 µM; 2,800 tested, 11% active;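 active means ratio signal rise beyond 5 SD above unstimulated control wells' mean, seen in both duplicate runs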
# Numbers stand for hits; 0 = inactive; - = not tested or not shown. Rows were chosen to be rich in hits. Some 2.3% of all compounds tested hit in one or more screens of this group.
SMILES,CR mimetic SO,TRPC4 potent,TRPC6 act,TRPC6 inhibitor,TRPC4 act,TRPC4 inh,HEK293 MPD ctr-2,HEK293 MPD ctr 2-2,TRPC4 ctr mod,TRPC4 ctr inh 2,TRPC6 block conf,TRPC6 act conf,others
CC(=O)c1ccc(NC(=O)CN2CCOCC2)cc1,0,0,0,0,0,0,-,-,-,-,-,-,
CC1CCCN(CCCNC(=O)c2ccc3c(c2)N(Cc2ccc(F)cc2)C(=O)c2ccccc2S3=O)C1 (centres undefined),0,0,0,-5.1,55,0,0,0,0,77%,57%,0,
COc1ccccc1NC(=O)COc1ccc(Br)cc1CNC1CCCC1,0,0,0,-7.6,0,0,-,-,-,-,0,0,TRPC4 spec 2=54%;TRPC4 spec=14%;HEK293 MPD ctr 2-1=238%;HEK293 MPD ctr-1=9.8%
Cc1cc(Cl)ccc1OCC(=O)NC(=S)Nc1ccccc1N1CCOCC1,0,0,0,0,0,0,-,-,-,-,-,-,
COC(=O)c1ccccc1NC(=O)c1cc[n+]([O-])cc1,0,0,0,0,0,0,-,-,-,-,-,-,
N#Cc1ccccc1NC(=O)C(=O)NCC1CCCN1S(=O)(=O)c1cccs1 (centres undefined),0,0,0,0,0,0,-,-,-,-,-,-,
Cc1ccccc1-n1nc(C(=O)c2cccs2)cc(-c2nc3ccccc3[nH]2)c1=N,0,0,0,-11,0,0,-,-,-,-,0,0,TRPC4 spec 2=66%;TRPC4 spec=-9.6%;HEK293 MPD ctr 2-1=0;HEK293 MPD ctr-1=0
CCCCCCC(=O)Nc1ccc(Cl)cn1,0,0,0,0,0,0,-,-,-,-,-,-,
O=C(NNC1CC(=O)N(c2ccc(Br)cc2)C1=O)c1ccco1 (centres undefined),0,0,0,0,0,0,-,-,-,-,-,-,
CN(C)CCNc1nc2sc3c(c2c(=O)n1-c1ccc(F)cc1)CCCCC3,0,0,0,-5.8,0,0,0,0,0,50%,0,0,
O=C(NN1C(=O)NC2(CCCCC2)C1=O)c1cc2ccccc2o1,0,-,-,-,-,-,-,-,-,-,-,-,
Fc1ccccc1N1CCN(C2CCN(Cc3c[nH]c4ccccc34)CC2)CC1,0,0,0,-5.2,0,0,148%,0,19%,58%,0,-,
CCNc1cc2n(c(=O)n1)CCc1cc(OC)c(OC)cc1-2,0,0,0,0,0,0,-,-,-,-,-,-,
Cc1nc(NCCCn2ccnc2)c2ccccc2n1,0,0,0,-7.7,0,0,-237%,61%,-38%,38%,52%,0,
O=C(CCCn1c(=O)[nH]c2ccccc2c1=O)NC1CCCCCC1,0,0,0,0,0,0,-,-,-,-,-,-,
Cc1cc(N2CCCCC2)nc2ccc(NC(=O)c3ccc(Br)o3)cc12,0,0,0,-8.78,0,0,-,-,-,-,50.7%,0,TRPC4 spec 2=71.5%;TRPC4 spec=-31.1%;HEK293 MPD ctr 2-1=0;HEK293 MPD ctr-1=-332.0%
O=c1cc(-c2ccccc2)[nH]n1-c1ccc([N+](=O)[O-])cc1,0,0,0,-7.9,0,0,-,-,-,-,66%,0,TRPC4 spec 2=0;TRPC4 spec=12%;HEK293 MPD ctr 2-1=0;HEK293 MPD ctr-1=5.7%
CC(=O)Nc1ccc(C(=O)OCCC(C)C)cc1,0,0,0,-6.8,0,0,-,-,-,-,0,0,TRPC4 spec 2=0;TRPC4 spec=0;HEK293 MPD ctr 2-1=0;HEK293 MPD ctr-1=0
COc1ccc(N=Cc2c(O)n(-c3cccc(C)n3)c(=O)c3ccccc23)c(OC)c1,0,0,0,0,0,0,-,-,-,-,-,-,
CCCCN(CCCC)c1nc(OC)nc(-n2nnc(C(C)=O)c2C)n1,0,0,11,0,0,0,240%,0,57%,0,0,96%,
COc1ccccc1N(CC(=O)NC1CCCCC1)S(=O)(=O)c1ccccc1,0,0,0,-5.1,0,0,474%,0,208%,38%,0,-,
COc1ccc(S(=O)(=O)CCC(=O)NC2CCCCC2)cc1,0,0,0,-8.1,0,0,-,-,-,-,0,0,TRPC4 spec 2=0;TRPC4 spec=0;HEK293 MPD ctr 2-1=0;HEK293 MPD ctr-1=0
Cc1ccccc1C(=O)Nc1ccc2c(C#N)c3nc4ccccc4nc3n2c1,0,0,0,-5.85,0,0,0,0,-10.5%,0,0,0,
O=C(NCC(=O)N(c1cccc(F)c1)C(C(=O)NC1CCCC1)c1ccco1)c1ccco1 (centres undefined),0,0,0,0,0,0,-,-,-,-,-,-,
CCOC(=O)c1cnc2ccc(Br)cc2c1NCCCN1CCOCC1,0,0,0,0,0,0,-,-,-,-,-,-,
Cc1cccc(-n2nc(C(=O)c3ccco3)cc(-c3nc4ccccc4[nH]3)c2=N)c1,0,0,0,-5.4,0,0,0,0,20%,45%,0,0,
CN1CCN(/N=C/c2ccc(N(C)c3ccccc3)cc2)CC1,0,0,0,-7.14,0,0,0,0,-11.5%,56.5%,63.0%,0,

# Screens deposited in PubChem by several laboratories.
